Test results from PubChem BioAssay.
Calls of active or inactive are those of the source.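 Rule for the calls, unless noted: active = NADPH fluorescence slope more negative than the mean of all samples by about 3 SD, 99.7% confidence; inactive = the rest.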

Columns and labels:
[1] = inhibitors of TNFa-induced NFkB p65 translocation, primary screen, imaging, HUVEC, MLSMR starter and 10KST1 sets (AID 438;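 active = inhibition above 20% together with a positive visual image hit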;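 note: compound added about 3h40 before a 20 min TNFalpha stimulation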;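 for inhibition: signal is the nuclear over cytoplasmic p65 intensity ratio per well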); conditions: HUVEC TNFa-induced p65 nuclear translocation; cell count: measured here: nuclei count (cytotoxicity indicator), at 2.08 µM; inhibition: at 2 µM, stronger effect = higher value, 0% TNFa-plus-vehicle, 100% no-TNFa wells
[2] = inhibitors of E-selectin induction by TNFa, primary screen, imaging, HUVEC, immunofluorescence, MLSMR starter and 10KST1 sets (AID 487;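 active = visually confirmed hit in the image check and inhibition above 20%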;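 for inhibition: signal is fraction of cell area covered by stained E-selectin grains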;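 for nuclei count: 100% = median nuclei count of all wells on the same plate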); conditions: HUVEC TNFalpha-induced E-selectin immunofluorescence imaging, at 2 µM; inhibition: stronger effect = higher value; nuclei count: measured here: cell number, toxicity
[3] = DUSP6 inhibitors restoring Erk phosphorylation by chemical complementation, primary imaging in DUSP6-transfected HeLa (AID 609;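 active = compounds giving at least 50% inhibition in the cell-based MKP-3 phosphatase rescue imaging test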;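 for inhibition: phospho-Erk level distribution per well compared with pooled transfected vehicle control wells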); conditions: HeLa MKP-3 transfected, phospho-Erk imaging KS statistic, at 10 µM, cells stimulated with TPA for 15 min
[4] = molecular target: Dual specificity protein phosphatase 6 (Homo sapiens) (UniProt Q16828); assay: as above; conditions: HeLa MKP-3 transfected, phospho-Erk imaging KS statistic; at 10 µM; stronger effect = higher value; cells stimulated with TPA for 15 min
[5] = molecular target: Voltage-gated potassium channel subunit beta-2 (Rattus norvegicus) (UniProt P62483); assay: KvBeta enzyme negative modulators, primary screen, biochemical, NADPH fluorescence (AID 622;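 active = fluorescence slope higher than the sample average by over 3 SD, cut at about -0.22 in these data, passing the limit was not always enough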;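 note: slope of raw intensity against log time taken from 70 to 1610 s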); conditions: recombinant KvBeta, 4-cyanobenzaldehyde reduction, at 10 µM, stronger effect = higher value
[6] = molecular target: Voltage-gated potassium channel subunit beta-2 (Rattus norvegicus) (UniProt P62483); assay: KvBeta positive modulators, primary screen, biochemical, NADPH fluorescence (AID 623); conditions: Recombinant KvBeta, NADPH fluorescence decrease slope, 10 min; at 10 µM; stronger effect = lower value;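 note: fluorescence intensity change per second fitted from 20 to 320 s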
[7] = molecular target: Alpha-2C adrenergic receptor (Homo sapiens) (UniProt P18825); assay: modulators of alpha2C/GIRK thallium flux, primary screen, cell-based, HEK293 alpha2C/GIRK1/2 (AID 624;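 active = fluorescence slope after compound addition differing from the mean of all screened samples at 99.7% confidence, in either direction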;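 note: slope of fluorescence ratio to pre-addition baseline per second over 15 to 24 s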); conditions: thallium flux BTC fluorescence, at 10 µM, actives lie on both sides
[8] = inhibitors of larval lipid processing in zebrafish, primary screen, whole organism, PED6 fluorescence, gall bladder and intestine (AID 686;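 active = a full or partial loss of lipid-probe fluorescence in the fish gall bladder, intestine or both, judged by eye; inactive = no fluorescence loss, or compound toxic to the fish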;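 note: larvae 5 to 7 days old with five fish per well; signal comes from phospholipase A2 cleavage of quenched PED6 carried via bile; overnight exposure to compound and PED6 before scoring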); conditions: Zebrafish larvae PED6 lipid processing, fluorescence scoring; screened at 20 µM (by protocol)
Outline: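 System: live zebrafish larvae aged 5-7 days, whole organism; measure: graded gall bladder and intestinal fluorescence inhibition per well; incubation: overnight exposure; reagent: ingested quenched lipid PED6 at 100 nM; signal: By-eye fluorescence microscopy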

[9] = inhibitors of Chlamydomonas gravitaxis, primary screen, whole organism, Chlamydomonas reinhardtii, WT vs cilia-less mutant, absorbance, 96-well (AID 463189;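 active = inhibition at or above 50% relative to wild type and mutant plate controls; inactive = inhibition below 50%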;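 note: 0% = wild type cc124 cells in DMSO and 100% = ciliumless bld1 mutant cells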); conditions: OD600 absorbance, 2 days, at 10 µM, stronger effect = higher value
[10] = measured here: cell density z-score
[11] = measured here: nuclear c-Myc green intensity z-score
[12] = measured here: nuclear pErk red intensity z-score, stronger effect = higher value

Chain of Dual specificity protein phosphatase 6 (Homo sapiens) (Q16828 whole entry, looked up): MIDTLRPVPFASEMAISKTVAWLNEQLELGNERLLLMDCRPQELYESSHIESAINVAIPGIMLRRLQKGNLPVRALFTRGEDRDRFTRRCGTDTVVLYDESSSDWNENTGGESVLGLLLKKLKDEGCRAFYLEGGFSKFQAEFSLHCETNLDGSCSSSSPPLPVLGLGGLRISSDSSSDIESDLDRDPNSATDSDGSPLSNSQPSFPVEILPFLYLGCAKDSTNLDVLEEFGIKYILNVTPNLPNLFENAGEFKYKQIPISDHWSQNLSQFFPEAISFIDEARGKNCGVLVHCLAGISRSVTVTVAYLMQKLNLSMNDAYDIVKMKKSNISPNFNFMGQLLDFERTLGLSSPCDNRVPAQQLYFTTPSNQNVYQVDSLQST
Chain of Alpha-2C adrenergic receptor (Homo sapiens) (P18825 whole entry, looked up): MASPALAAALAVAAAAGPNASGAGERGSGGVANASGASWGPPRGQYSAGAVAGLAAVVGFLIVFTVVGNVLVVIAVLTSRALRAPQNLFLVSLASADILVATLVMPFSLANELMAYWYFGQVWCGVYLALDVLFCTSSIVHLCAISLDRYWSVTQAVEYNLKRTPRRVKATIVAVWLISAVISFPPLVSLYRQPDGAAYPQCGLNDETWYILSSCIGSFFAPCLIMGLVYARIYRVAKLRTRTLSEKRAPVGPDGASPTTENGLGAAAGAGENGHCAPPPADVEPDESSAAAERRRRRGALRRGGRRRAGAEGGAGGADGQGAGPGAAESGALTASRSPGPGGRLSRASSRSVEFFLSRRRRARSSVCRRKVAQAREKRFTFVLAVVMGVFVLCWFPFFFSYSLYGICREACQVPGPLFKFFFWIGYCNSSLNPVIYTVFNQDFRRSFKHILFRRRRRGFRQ
Chain of Voltage-gated potassium channel subunit beta-2 (Rattus norvegicus) (P62483 whole entry, looked up): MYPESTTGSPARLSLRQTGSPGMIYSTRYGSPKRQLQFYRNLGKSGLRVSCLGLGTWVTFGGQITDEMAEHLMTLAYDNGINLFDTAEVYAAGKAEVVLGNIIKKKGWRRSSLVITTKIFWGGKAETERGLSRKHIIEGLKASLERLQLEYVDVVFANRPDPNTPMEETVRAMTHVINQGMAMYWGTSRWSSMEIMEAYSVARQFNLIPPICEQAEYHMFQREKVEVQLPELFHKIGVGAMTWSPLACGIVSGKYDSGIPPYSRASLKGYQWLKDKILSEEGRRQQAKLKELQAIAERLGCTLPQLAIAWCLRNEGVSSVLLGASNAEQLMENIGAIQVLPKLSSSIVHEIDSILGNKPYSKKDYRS

SMILES | cell count [1] | inhibition [1] | inhibition [2] | nuclei count [2] [%] | z-score [3, 10] | z-score [3, 11] | z-score [3, 12] | inhibition [4] | fluorescence slope [5] | NADPH fluorescence slope [6] | slope [7] | outcome [8] | inhibition [9]
c1ccc(N2CCN(c3nc(NCc4ccco4)c4ccccc4n3)CC2)cc1 | 579 | 0.1% (inactive) | -25.4% (inactive) | 219 | 0.527 | -0.848 | 2.43 | -4.7% (inactive) | -0.35 (inactive) | -2.5e-05 (inactive) | 0.00337 (inactive) | inactive | 35.9% (inactive)
Cc1sccc1C1C(C#N)=C(N)SC(N)=C1C#N | 693 | -19.1% (inactive) | -22.1% (inactive) | 167 | 0.12 | -0.636 | 1.06 | 16% (inactive) | -0.345 (inactive) | -2.2e-05 (inactive) | 0.00967 (inactive) | inactive | -2.96% (inactive)
Fc1ccc2[nH]c3c(N4CCN(Cc5ccc6c(c5)OCO6)CC4)ncnc3c2c1 | 523 | -4.5% (inactive) | -93.3% (inactive) | 169 | 0.499 | 0.133 | -0.391 | -1.12% (inactive) | -0.311 (inactive) | 3.2e-05 (inactive) | 0.00448 (inactive) | inactive; toxic | 58.4% (active)
CCCOc1cccc(C2C(C(=O)c3ccc(C)o3)=C(O)C(=O)N2CCCN(C)C)c1 (stereo unspecified) | 432 | 3.5% (inactive) | 48.5% (inactive) | 77.5 | -0.596 | -1.82 | 0.0129 | -11.9% (inactive) | -0.45 (inactive) | -9.1e-06 (inactive) | 0.00522 (inactive) | inactive | -2.38% (inactive)
CC(=O)N=C(N)Sc1nc2ccccc2[nH]1 | 570 | -2.8% (inactive) | -55% (inactive) | 161 | -0.578 | 0.85 | 0.434 | 22.1% (inactive) | -0.462 (inactive) | -0.000171 (inactive) | 0.00501 (inactive) | inactive | 4.16% (inactive)
C=CCNc1sc(C(=O)C2CC2)c(N)c1C#N | 669 | -24.9% (inactive) | -70.3% (inactive) | 173 | 0.613 | -1.22 | 0.948 | 19.4% (inactive) | -0.366 (inactive) | -3.3e-05 (inactive) | 0.00551 (inactive) | inactive | -5.34% (inactive)
CC(C)OC(=O)[C@H]1[C@H](c2ccc(Cl)cc2)[C@@](C#N)(C(N)=O)[C@@H]2C=CC(C(N)=O)=CN21 | 523 | -4.9% (inactive) | -24% (inactive) | 155 | 0.333 | 0.745 | -0.843 | 2.46% (inactive) | -0.335 (inactive) | 1.2e-05 (inactive) | 0.00427 (inactive) | inactive | 6.97% (inactive)
Cn1c(O)c(C=Nc2ccc(Cc3ccncc3)cc2)c(=O)n(C)c1=O | 642 | 6.6% (inactive) | -91% (inactive) | 136 | -1.1 | -0.451 | 0.687 | 4.25% (inactive) | -0.486 (inactive) | -9.5e-05 (inactive) | 0.00577 (inactive) | inactive | -1.46% (inactive)
CCN1C(=O)CC(N2CCN(c3ccc(OC)cc3)CC2)C1=O (stereo unspecified) | 489 | -27.6% (inactive) | -368% (inactive) | 154 | 1.11 | -0.53 | -0.692 | 16.1% (inactive) | -0.537 (inactive) | -6.5e-05 (inactive) | 0.00497 (inactive) | inactive | 5.49% (inactive)
CCc1nc(SCc2cccnc2)c(C#N)cc1C | 594 | -3.5% (inactive) | -81.5% (inactive) | 176 | 0.241 | -0.223 | -1.08 | 2.46% (inactive) | -0.341 (inactive) | 8.2e-06 (inactive) | 0.00538 (inactive) | inactive | 50.3% (active)
O=S(=O)(c1ccc(Cl)cc1)N1CCC(N2CCCCCC2)CC1 | 450 | -23.8% (inactive) | -135% (inactive) | 160 | -0.279 | -1.42 | 0.26 | 11% (inactive) | -0.321 (inactive) | 6.3e-06 (inactive) | 0.0047 (inactive) | inactive | 121% (active)
CCCCOc1ccccc1/C=c1/sc2nc(-c3oc4ccccc4c3C)nn2c1=O | 431 | 0.7% (inactive) | -36.7% (inactive) | 128 | 0.907 | 2.04 | -0.0877 | 2.46% (inactive) | -0.325 (inactive) | -1e-05 (inactive) | 0.00462 (inactive) | inactive | -7.58% (inactive)
